Like-named read-outs stand apart in the source and are kept apart here.
Test system: patients with relapsed/refractory lymphoma
Type: in vivo, human
Conditions: for Drug-related grade ⩾3 AE: Renal failure: includes renal failure acute; for Drug-related AE: PN NEC: peripheral neuropathy, high-level term
Outline: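 Open-label phase 1 in patients with relapsed/refractory lymphoma after ⩾2 prior therapies. Dosing started at one patient per level with doubling from 0.125 to 1.0 mg/m2, then followed a 3+3 schema up to 3.11 mg/m2. DLTs were assessed in cycle 1, and AEs were graded by NCI-CTCAE v3.0.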

CC(C)C[C@H](NC(=O)CNC(=O)c1cc(Cl)ccc1Cl)B(O)O [ixazomib]
0 n: Drug-related AE: Paresthesia (dose 1.76 mg/m^2 (n=7)) | Drug-related grade ⩾3 AE: Dehydration (dose 1.76 mg/m^2 (n=7)) | Drug-related grade ⩾3 AE: Diarrhea (dose 1.76 mg/m^2 (n=7)) | Drug-related grade ⩾3 AE: Lymphopenia (dose 1.76 mg/m^2 (n=7)) | Drug-related AE: Constipation (dose 2.34 mg/m^2 (n=10)) | Drug-related AE: Decreased appetite (dose 2.34 mg/m^2 (n=10)) | Drug-related AE: Decreased platelet count (dose 2.34 mg/m^2 (n=10)) | Drug-related AE: Hypokalemia (dose 2.34 mg/m^2 (n=10)) | Drug-related grade ⩾3 AE: Dehydration (dose 2.34 mg/m^2 (n=10)) | Drug-related grade ⩾3 AE: Diarrhea (dose 2.34 mg/m^2 (n=10)) | Drug-related AE: Dysgeusia (dose 3.11 mg/m^2 (n=5)) | Drug-related AE: Paresthesia (dose 3.11 mg/m^2 (n=5)) | Drug-related AE: Pyrexia (dose 3.11 mg/m^2 (n=5)) | Drug-related AE: Abdominal pain (dose 0.125–1.0 mg/m^2 (n=4)) | Drug-related AE: Arthralgia (dose 0.125–1.0 mg/m^2 (n=4)) | Drug-related AE: Chills (dose 0.125–1.0 mg/m^2 (n=4)) | Drug-related AE: Constipation (dose 0.125–1.0 mg/m^2 (n=4)) | Drug-related AE: Cough (dose 0.125–1.0 mg/m^2 (n=4)) | Drug-related AE: Decreased platelet count (dose 0.125–1.0 mg/m^2 (n=4)) | Drug-related AE: Dysgeusia (dose 0.125–1.0 mg/m^2 (n=4)) | Drug-related AE: Lymphopenia (dose 0.125–1.0 mg/m^2 (n=4)) | Drug-related AE: Neutropenia (dose 0.125–1.0 mg/m^2 (n=4)) | Drug-related AE: Oral herpes (dose 0.125–1.0 mg/m^2 (n=4)) | Drug-related AE: Pain in extremity (dose 0.125–1.0 mg/m^2 (n=4)) | Drug-related AE: Peripheral edema (dose 0.125–1.0 mg/m^2 (n=4)) | Drug-related AE: Pyrexia (dose 0.125–1.0 mg/m^2 (n=4)) | Drug-related AE: Vomiting (dose 0.125–1.0 mg/m^2 (n=4)) | Drug-related grade ⩾3 AE: Dehydration (dose 0.125–1.0 mg/m^2 (n=4)) | Drug-related grade ⩾3 AE: Diarrhea (dose 0.125–1.0 mg/m^2 (n=4)) | Drug-related grade ⩾3 AE: Lymphopenia (dose 0.125–1.0 mg/m^2 (n=4)) | Drug-related grade ⩾3 AE: Neutropenia (dose 0.125–1.0 mg/m^2 (n=4)) | Drug-related grade ⩾3 AE: Thrombocytopenia (dose 0.125–1.0 mg/m^2 (n=4)) | Drug-related grade ⩾3 AE: Renal failure (dose 1.4 mg/m^2 (n=4)) | Drug-related grade ⩾3 AE: Renal failure (dose 1.76 mg/m^2 (n=7)) | Drug-related grade ⩾3 AE: Renal failure (dose 2.34 mg/m^2 (n=10)) | Drug-related grade ⩾3 AE: Renal failure (dose 0.125–1.0 mg/m^2 (n=4)) | Drug-related AE: PN NEC (dose 1.4 mg/m^2 (n=4)) | Drug-related AE: PN NEC (dose 2.34 mg/m^2 (n=10))
3 n: Drug-related AE: Pyrexia (dose 1.76 mg/m^2 (n=7)) | Drug-related grade ⩾3 AE: Any grade ⩾3 AE (dose 1.76 mg/m^2 (n=7)) | Drug-related AE: Neutropenia (dose 2.34 mg/m^2 (n=10)) | Drug-related grade ⩾3 AE: Neutropenia (dose 2.34 mg/m^2 (n=10)) | Drug-related AE: Constipation (dose 3.11 mg/m^2 (n=5)) | Drug-related AE: Decreased appetite (dose 3.11 mg/m^2 (n=5)) | Drug-related AE: Vomiting (dose 3.11 mg/m^2 (n=5)) | Drug-related grade ⩾3 AE: Any grade ⩾3 AE (dose 3.11 mg/m^2 (n=5)) | Drug-related grade ⩾3 AE: Diarrhea (dose 3.11 mg/m^2 (n=5)) | Drug-related AE: Fatigue (dose 0.125–1.0 mg/m^2 (n=4))
4 (13) n (%): Drug-related AE: PN NEC (all doses, Total (n=30))
10 n: Drug-related AE: Any AE (dose 2.34 mg/m^2 (n=10))
2 (7) n (%): Drug-related grade ⩾3 AE: Renal failure (all doses, Total (n=30))
5 n: Drug-related AE: Any AE (dose 3.11 mg/m^2 (n=5))
4 n: Drug-related AE: Vomiting (dose 1.76 mg/m^2 (n=7)) | Drug-related grade ⩾3 AE: Any grade ⩾3 AE (dose 2.34 mg/m^2 (n=10)) | Drug-related AE: Diarrhea (dose 3.11 mg/m^2 (n=5)) | Drug-related AE: Any AE (dose 0.125–1.0 mg/m^2 (n=4))
13%: Drug-related peripheral neuropathy (PN), patients (grade 1 or 2, all doses, n=30)
1 n: Drug-related AE: Peripheral edema (dose 1.76 mg/m^2 (n=7)) | Drug-related grade ⩾3 AE: Neutropenia (dose 1.76 mg/m^2 (n=7)) | Drug-related grade ⩾3 AE: Thrombocytopenia (dose 1.76 mg/m^2 (n=7)) | Drug-related AE: Arthralgia (dose 2.34 mg/m^2 (n=10)) | Drug-related AE: Chills (dose 2.34 mg/m^2 (n=10)) | Drug-related AE: Cough (dose 2.34 mg/m^2 (n=10)) | Drug-related AE: Dysgeusia (dose 2.34 mg/m^2 (n=10)) | Drug-related AE: Headache (dose 2.34 mg/m^2 (n=10)) | Drug-related AE: Nausea (dose 2.34 mg/m^2 (n=10)) | Drug-related AE: Oral herpes (dose 2.34 mg/m^2 (n=10)) | Drug-related AE: Paresthesia (dose 2.34 mg/m^2 (n=10)) | Drug-related AE: Vomiting (dose 2.34 mg/m^2 (n=10)) | Drug-related grade ⩾3 AE: Lymphopenia (dose 2.34 mg/m^2 (n=10)) | Drug-related grade ⩾3 AE: Thrombocytopenia (dose 2.34 mg/m^2 (n=10)) | Drug-related AE: Chills (dose 3.11 mg/m^2 (n=5)) | Drug-related AE: Cough (dose 3.11 mg/m^2 (n=5)) | Drug-related AE: Headache (dose 3.11 mg/m^2 (n=5)) | Drug-related AE: Lymphopenia (dose 3.11 mg/m^2 (n=5)) | Drug-related AE: Neutropenia (dose 3.11 mg/m^2 (n=5)) | Drug-related AE: Oral herpes (dose 3.11 mg/m^2 (n=5)) | Drug-related AE: Pain in extremity (dose 3.11 mg/m^2 (n=5)) | Drug-related AE: Peripheral edema (dose 3.11 mg/m^2 (n=5)) | Drug-related AE: Thrombocytopenia (dose 3.11 mg/m^2 (n=5)) | Drug-related grade ⩾3 AE: Lymphopenia (dose 3.11 mg/m^2 (n=5)) | Drug-related grade ⩾3 AE: Neutropenia (dose 3.11 mg/m^2 (n=5)) | Drug-related grade ⩾3 AE: Thrombocytopenia (dose 3.11 mg/m^2 (n=5)) | Drug-related AE: Decreased appetite (dose 0.125–1.0 mg/m^2 (n=4)) | Drug-related AE: Diarrhea (dose 0.125–1.0 mg/m^2 (n=4)) | Drug-related AE: Hypokalemia (dose 0.125–1.0 mg/m^2 (n=4)) | Drug-related AE: Nausea (dose 0.125–1.0 mg/m^2 (n=4)) | Drug-related AE: Paresthesia (dose 0.125–1.0 mg/m^2 (n=4)) | Drug-related AE: Thrombocytopenia (dose 0.125–1.0 mg/m^2 (n=4)) | Drug-related grade ⩾3 AE: Any grade ⩾3 AE (dose 0.125–1.0 mg/m^2 (n=4)) | Drug-related AE: PN NEC (dose 3.11 mg/m^2 (n=5)) | Drug-related AE: PN NEC (dose 0.125–1.0 mg/m^2 (n=4))
2 n: Drug-related AE: Thrombocytopenia (dose 1.76 mg/m^2 (n=7)) | Drug-related AE: Abdominal pain (dose 2.34 mg/m^2 (n=10)) | Drug-related AE: Diarrhea (dose 2.34 mg/m^2 (n=10)) | Drug-related AE: Fatigue (dose 2.34 mg/m^2 (n=10)) | Drug-related AE: Lymphopenia (dose 2.34 mg/m^2 (n=10)) | Drug-related AE: Pain in extremity (dose 2.34 mg/m^2 (n=10)) | Drug-related AE: Peripheral edema (dose 2.34 mg/m^2 (n=10)) | Drug-related AE: Pyrexia (dose 2.34 mg/m^2 (n=10)) | Drug-related AE: Thrombocytopenia (dose 2.34 mg/m^2 (n=10)) | Drug-related AE: Abdominal pain (dose 3.11 mg/m^2 (n=5)) | Drug-related AE: Arthralgia (dose 3.11 mg/m^2 (n=5)) | Drug-related AE: Decreased platelet count (dose 3.11 mg/m^2 (n=5)) | Drug-related AE: Fatigue (dose 3.11 mg/m^2 (n=5)) | Drug-related AE: Hypokalemia (dose 3.11 mg/m^2 (n=5)) | Drug-related AE: Nausea (dose 3.11 mg/m^2 (n=5)) | Drug-related grade ⩾3 AE: Dehydration (dose 3.11 mg/m^2 (n=5)) | Drug-related AE: Headache (dose 0.125–1.0 mg/m^2 (n=4)) | Drug-related grade ⩾3 AE: Renal failure (dose 3.11 mg/m^2 (n=5)) | Drug-related AE: PN NEC (dose 1.76 mg/m^2 (n=7))

— paper PMC4220649 (Blood Cancer Journal, 2014)
